M5 PAM = CHRM5 positive allosteric modulation | P08912 | CHO-K1 hM5, Fluo-8 calcium, ACh EC20 PAM; 0% = ACh EC20, 100% = ACh EC100 | activation, % at 3 µM | hit rate 0.3% among 360,000 | AID 624038;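 active = activation above the run cutoff, the mean activation of all test compounds plus 3 SD, cut at about 18% in these data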
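Assay system: CHO-K1 hM5 cells. Also added: acetylcholine at EC20 concentration, added after compound. Dosing: 3 µM, single dose. Times: compound preincubation 140 s before EC20 acetylcholine addition. Signal: Fluo-8 calcium fluorescence. Measure: % activation relative to EC20 and EC100 ACh responses. Repeats: singlicate, one well per test compound.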
CHRM5 agonist = agonists of human muscarinic M5 receptor (CHRM5) | hit rate 0.19% among 360,000 | activation, % at 3 µM | P08912 | CHO-K1 hM5 cells, Fluo-8 calcium fluorescence; 0% DMSO wells, 100% maximal acetylcholine response;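 active = activation above the run's mean over test compounds plus 3 SD, cut at about 23% in these data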;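 also: signal is peak over basal fluorescence ratio across the kinetic read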
M1 PAM = positive allosteric modulators of human M1 muscarinic receptor; hit rate 0.088% among 360,000; activation, % at 3 µM; P11229; CHO-K1 hM1, Fluo-8 calcium fluorescence, ACh EC20; 0% = ACh EC20, 100% = maximal ACh; in the data active = activation above about 19%, passing the limit was not always enough
Target sequence (P11229 whole entry, looked up): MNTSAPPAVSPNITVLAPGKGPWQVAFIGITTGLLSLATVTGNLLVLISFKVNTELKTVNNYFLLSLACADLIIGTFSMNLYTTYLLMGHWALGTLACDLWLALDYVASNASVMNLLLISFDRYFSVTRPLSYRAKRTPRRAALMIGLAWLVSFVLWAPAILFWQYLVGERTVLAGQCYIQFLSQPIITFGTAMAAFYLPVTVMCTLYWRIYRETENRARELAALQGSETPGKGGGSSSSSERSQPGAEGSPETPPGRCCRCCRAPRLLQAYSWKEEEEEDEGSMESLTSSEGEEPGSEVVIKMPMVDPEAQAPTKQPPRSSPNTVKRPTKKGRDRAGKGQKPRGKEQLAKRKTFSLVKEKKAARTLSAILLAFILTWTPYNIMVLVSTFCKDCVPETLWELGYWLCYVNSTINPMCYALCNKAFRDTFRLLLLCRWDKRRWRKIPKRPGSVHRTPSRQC
CHRM1 antagonist = blocks human M1 muscarinic receptor | AID 588852 | CHO-K1 hM1, Fluo-8 calcium fluorescence, ACh EC80 antagonist | hit rate 1.3% among 360,000 | inhibition, % at 3 µM;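 active = percent inhibition above its own plate's cutoff, namely the mean of that plate's compound wells plus 3 SD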;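 also: peak over basal fluorescence ratio during 140 s after agonist addition; 0% = ACh EC80 plus DMSO and 100% = DMSO alone without agonist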
CHRM1 agonist = agonists of human M1 muscarinic receptor; P11229; CHO-K1 hM1, Fluo-8 calcium fluorescence, agonist mode; 0% DMSO, 100% acetylcholine EC100; activation, % at 3 µM; hit rate 0.33% among 360,000; AID 588814;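 active = activation above the run's mean compound activation plus 3 SD, cut at about 16% in these data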;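 also: peak over basal fluorescence ratio within a 140 s kinetic read after compound addition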
M5 antag = antagonists of human muscarinic M5 receptor (CHRM5); P08912; CHO-hM5 cells, Fluo-8 calcium fluorescence, ACh EC80; inhibition, % at 3 µM; hit rate 0.59% among 360,000;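 active = inhibition above a per-plate cutoff, the mean of that plate's test compounds plus 3 SD, cut at about 27% in these data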;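 also: 0% = acetylcholine EC80 with DMSO and 100% = DMSO without agonist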
The depositor's hits bear a star. Compounds with a hit are over-represented: about 2.2% of the library has one in this group of screens.

SMILES	M5 PAM	CHRM5 agonist	M1 PAM	CHRM1 antagonist	CHRM1 agonist	M5 antag
CCCc1cc(=O)oc2cc(OCC(=O)N3CCC(C(=O)O)(c4ccccc4)CC3)ccc12	0	-1	7	-12	-2	8
O=C(NC1CN2CCC1CC2)c1cccc(Cl)c1 (stereo unspecified)	2	-9	0	-7	-9	3
CCc1c(-c2ccccc2)nc2ccccc2c1C(=O)N1CCC2(CC1)OCCO2	-6	-2	1	-3	-2	8
COc1ccc(-n2c(O)c(/C(C)=N/Nc3ccccc3)c(=O)[nH]c2=O)cc1	3	5	4	-2	-4	-4
C#CCOC(=O)C1=CCCN(C)C1	-16	97*	-14	83	106*	97*
O=C1NC(=O)N(c2cccc(Cl)c2)C(=O)/C1=C\c1ccc(Sc2nc3ccccc3[nH]2)o1	-24	36*	-13	9	24*	18
c1ccc(C2CN3CCC2CC3)cc1 (stereo unspecified)	-18	-18	-13	41*	5	6
COc1cccc(C2CCN(C)C2)c1 (stereo unspecified)	2	7	-1	-4	29*	5
CCCCCn1c(N)c(C(=O)NCCN2CCOCC2)c2nc3ccccc3nc21	-2	-1	-2	-1	-4	1
CN1C(=O)NC(=O)C2(CCCC2)C1=O	-3	1	-1	6	3	5
OC(c1ccccc1)(c1ccccc1)C1CN2CCC1CC2 (stereo unspecified)	-22	-12	-28	98*	-11	99*
O=c1[nH]c(=O)n(-c2ccccc2)c(O)c1/C=C/C=Nc1ccccc1	-5	4	3	-1	-1	2
CCCCCCCSc1cc(OC)c(CCNC)cc1OC	-6	2	1	7	-1	15
C[C@H]1CC[C@@H]2N(C1)C[C@H]1[C@@H]3C[C@H]4[C@@H](CC(=O)[C@H]5C[C@@H](O)CC[C@@]54C)[C@@H]3CC[C@H]1[C@]2(C)O	-8	-6	-28	86*	-10	1
CCOP(=O)(OCC)Oc1cc(C)c(N(C)C)c(C)c1	-2	-6	-2	5	-7	7
CC1=NNC(=O)C1Br (stereo unspecified)	4	1	-5	2	-5	6
COC(=O)C1=C(c2ccc(C(C)=O)cc2)C[C@@H]2CC[C@H]1N2C(=O)NCc1ccc(C(F)(F)F)cc1	-19	38*	-4	13	24*	13
C[CH2][Hg][S]c1ccccc1C(=O)O	17	17	8	-16	7	5
Cc1[nH]c2ccc(OC(F)(F)F)cc2c1CCNCc1cccc([N+](=O)[O-])c1	-13	17	-1	9	4	29*
CCOC(=O)C(O)(c1ccc(NC(=S)NC(=O)c2ccc(Cl)cc2Cl)cc1)C(F)(F)F (stereo unspecified)	2	20	-1	25	21*	11
O=C1NCN(c2ccccc2)C12CCN(C(c1ccccc1OC(F)(F)F)c1nnnn1C1CCCC1)CC2 (stereo unspecified)	0	-1	3	-28	-3	-1
C[C@]12CC[C@H](O)CC1C(=O)CC1C2CC[C@@]2(C)C1CC[C@@H]2O (stereo partly specified)	-3	-5	4	-13	-6	-3
CC[N+](CC)(CC)CCCOC(=O)C(O)(c1ccccc1)C1CCCCC1 (stereo unspecified)	-22	-7	-23	99*	-6	99*
O=C(Cc1ccccc1F)N1CCN(CC(=O)N2CCCC2)CC1	5	-2	5	-13	0	9
O=C(c1cccc2ccccc12)C1CCCN(Cc2ccon2)C1 (stereo unspecified)	14	1	3	-7	-3	2
O=C(Nc1ccccc1)NC1CC2CCC(C1)N2 (stereo unspecified)	0	-7	-17	31*	-5	-2
Nc1cc(C(=O)Nc2ccccc2F)ccc1N1CC2CC(C1)c1cccc(=O)n1C2 (stereo unspecified)	2	1	13	-21	2	1
CCN(CC)C(=O)c1ccc(NC(=O)c2cn(-c3ccccc3)nc2-c2ccc(OC)cc2)cc1	-10	-3	1	0	-4	28*
C[N+](C)(C)CC#CCOC(=O)Nc1cccc(Cl)c1	-20	89*	-22	88*	91*	78*

Source: PubChem BioAssay (The Scripps Research Institute Molecular Screening Center)
